# Assay results published in ChEMBL document CHEMBL1687909, “Design, synthesis, and biological evaluation of new cinnamic derivatives as antituberculosis agents” (J Med Chem, 2011).
# Calls of active or inactive are those of the source. The rule behind the calls is not given here.
# Tests used:
# [1] = system: Mycobacterium tuberculosis; assay: Antituberculosis activity against Mycobacterium tuberculosis H37Rv after 7 days by MTT assay; assay type: functional; settings: 168 h
# In short: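 Colorimetric MTT microassay: serial 2-fold dilutions from DMSO stocks in Middlebrook 7H9 broth, bacterial suspension in 7H9 added. After 6 days, MTT (1 mg/mL) added; 1 day later solubilization buffer, OD 570 nm. MIC = lowest concentration inhibiting growth, untreated bacilli as growth control.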
# THP-1 = assay: Cytotoxicity against human THP1 cells after 72 hrs by MTT assay; assay type: cell-based; settings: THP-1, 72 h
# [2] = Selectivity index, ratio of IC50 for human THP1 cells to MIC for Mycobacterium tuberculosis H37Rv; assay type: functional, THP-1
# [3] = system: Mycobacterium tuberculosis; assay: Antimycobacterial activity against Mycobacterium tuberculosis assessed as inhibition of mycolic acid biosynthesis by TLC; assay type: functional, organism-based
# In short: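 Cells saponified in 40% KOH/methoxyethanol overnight at 100 °C, acidified with H2SO4, lipids ether-extracted, fatty acids methylated; methyl esters resolved by silica TLC in dichloromethane, phosphorimaged.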
# [4] = system: Mycobacterium tuberculosis; assay: Selectivity ratio of MIC for isoniazid to compound for Mycobacterium tuberculosis 1400; assay type: functional
# [5] = system: Mycobacterium tuberculosis; assay: Selectivity ratio of MIC for isoniazid to compound for Mycobacterium tuberculosis MYC5165; assay type: functional
SMILES,MIC [1] [µM],IC50 (THP-1) [µM],Selectivity Index [2],also measured
CC(C)=CCOc1ccc(C2CC2c2nnc3c4ccccc4cnn23)cc1 (racemic),21,–,–,–
COc1ccc(/C=C/C(=O)NNC(=O)c2ccncc2)cc1,0.3,168,560,inhibition [3]: Active
COc1ccc(C2CC2c2nnc3c4ccccc4cnn23)cc1 (racemic),395,–,–,–
CC(C)=CCC/C(C)=C/COc1ccc(C2CC2c2nnc3c4ccccc4cnn23)cc1 (racemic),28,–,–,–
CC(C)=CCC/C(C)=C/COc1ccc(/C=C/C(=O)NNC(=O)c2ccncc2)cc1,1.9,43,22,inhibition [3]: Active
CC(C)=CCOc1ccc(/C=C/C(=O)NNC(=O)c2ccncc2)cc1,2.3,256,111,inhibition [3]: Active
COc1ccc(/C=C/C(=O)N/N=c2/[nH]ncc3ccccc23)cc1,50,437,8,–
CCOc1ccc(C2CC2c2nnc3c4ccccc4cnn23)cc1 (racemic),378,–,–,–
O=C(/C=C/c1ccc(OCC(F)(F)F)cc1)NNC(=O)c1ccncc1,2.2,–,–,inhibition [3]: Active
CC(C)=CCOc1ccc(/C=C/c2nnc3c4ccccc4cnn23)cc1,1.4,449,320,Ratio [4]: 100; Ratio [5]: 1800
COc1ccc(/C=C/C(=O)N[C@@H]2CONC2=O)cc1,950,–,–,–
NNC(=O)c1ccncc1 [ISONIAZID],0.6,> 3650,>6081,–
FC(F)(F)Oc1ccc(C2CC2c2nnc3c4ccccc4cnn23)cc1 (racemic),170,–,–,–
O=C(/C=C/c1ccc(OC(F)(F)F)cc1)NNC(=O)c1ccncc1,1.1,–,–,inhibition [3]: Active
CCOc1ccc(/C=C/C(=O)N/N=c2/[nH]ncc3ccccc23)cc1,12,–,–,–
CCOc1ccc(/C=C/c2nnc3c4ccccc4cnn23)cc1,39,–,–,–
CCOc1ccc(/C=C/C(=O)NNC(=O)c2ccncc2)cc1,1.3,–,–,inhibition [3]: Active
O=C(/C=C/c1ccc(OC(F)(F)F)cc1)N/N=c1/[nH]ncc2ccccc12,21,–,–,–
CC(C)=CCC/C(C)=C/COc1ccc(/C=C/c2nnc3c4ccccc4cnn23)cc1,19,259,13,–
FC(F)(F)COc1ccc(/C=C/c2nnc3c4ccccc4cnn23)cc1,170,–,–,–
FC(F)(F)Oc1ccc(/C=C/c2nnc3c4ccccc4cnn23)cc1,702,–,–,–
FC(F)(F)COc1ccc(C2CC2c2nnc3c4ccccc4cnn23)cc1 (racemic),1300,–,–,–
CC(C)=CCOc1ccc(/C=C/C(=O)N/N=c2/[nH]ncc3ccccc23)cc1,21,26,1,–
COc1ccc(/C=C/c2nnc3c4ccccc4cnn23)cc1,53,695,13,–
CC(C)=CCC/C(C)=C/COc1ccc(/C=C/C(=O)N/N=c2/[nH]ncc3ccccc23)cc1,72,56,0.8,–
O=C(/C=C/c1ccc(OCC(F)(F)F)cc1)N/N=c1/[nH]ncc2ccccc12,20,–,–,–
